Experimental data reported in article PMC12257300 (RSC Advances, 2025).
*: point of attachment. Fmoc = O=C(OCC1c2ccccc2-c2ccccc21)*

Legend:
[1] = Gelation by inverted tube test / minimum gelation concentration; assay type: physicochemical; conditions: 1 w/v% of sequence + 1 w/v% H-FQFQFK-NH2 in PBS
Outline: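 Gels formed by adding PBS to the peptide acetate salt in a tube, then repeated vortexing (1 min) and sonication (5 min), and resting overnight at room temperature before assessment.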

[2] = soft Fmoc-WWRR-NH2 based hydrogels; cited from earlier work
[3] = Rheology, shear recovery experiment; assay type: physicochemical; conditions: 2 w/v% P4 biogel, shear strain 50%, 1 Hz, 25 °C
Outline: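 Hydrogel (350 μL) loaded on a 25 mm plate and rested 5 min. G′ and G′′ were recorded for 60 s at 1 Hz and 1% strain, then strain was raised to 50% for 30 s. The cycle was repeated 4 times under a 1 N normal force at 25 °C, in threefold.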

Gelation behavior of co-formulation with parent peptide (inverted tube test) [1] | Substance | also measured
self-supporting hydrogels | H-WRWRFQFQFK-NH2 [P2, H-WRWRFQFQFK-NH2] | –
self-supporting hydrogels | H-RRWWQFQFK-NH2 [P5, H-RRWWQFQFK-NH2] | –
– | Fmoc-WWRR-NH2 | Storage modulus G′ of reported hydrogel [2]: ~100 Pa
– | H-RWRWQFQFK-NH2 [P4, H-RWRWQFQFK-NH2] | tan δ at increased shear strain [3]: 0.6
